Results from publication PMC13618202 (ACS chemical biology, 2026).
pIC50: −log10 of the molar value.

Legend:
[1] = target: T1, UBA5 (Homo sapiens, UniProt Q9GZZ9); experiment: AMP-Glo UBA5 UFMylation assay; format: biochemical; conditions: read-out: IC50-UBA5-Glo; UBA5 0.8 μM; UFM1 5 μM; ATP 5 μM
T1 sequence (Q9GZZ9 37-346): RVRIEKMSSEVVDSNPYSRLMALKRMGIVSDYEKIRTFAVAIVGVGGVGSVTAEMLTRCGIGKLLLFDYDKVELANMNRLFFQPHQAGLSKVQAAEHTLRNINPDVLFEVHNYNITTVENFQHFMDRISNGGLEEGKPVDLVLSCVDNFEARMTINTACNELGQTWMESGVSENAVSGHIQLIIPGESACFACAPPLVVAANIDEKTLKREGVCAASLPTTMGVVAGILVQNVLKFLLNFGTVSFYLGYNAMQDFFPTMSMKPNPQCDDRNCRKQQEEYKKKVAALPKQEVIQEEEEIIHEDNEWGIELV

[2] = system: UBA5; conditions: read-out: IC50 (UBA5); cited from earlier work
[3] = system: coupling enzymes in the AMP-Glo kit; experiment: UBA5-free AMP-Glo coupling enzyme assay; format: biochemical; conditions: 3 mM, no UBA5, ATP 5 μM with or without AMP 5 μM
Procedure, shortened: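 Without UBA5: test compound (0–100 μM) incubated 30 min with AMP-Glo kit components and UFM1 (5 μM), then AMP added to a final 5 μM as direct substrate. Luminescence endpoint read at 37 °C with 2 min integration. Normalized to DMSO wells with AMP (100%) and without AMP (0%). Triplicate.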

[4] = target: T1, UBA5; experiment: Fluorescence polarization; format: biochemical; conditions: titration
Procedure, shortened: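 UBA5 (1 μM) preincubated 1 h with test compound (0–25 μM), then UFM1 (2.5 μM) and ATP (20 μM) added for 30 min at RT. Transcreener detection reagent (anti-AMP antibody, Alexa Fluor 633 AMP tracer) added for 1.5 h. AMP read as fluorescence polarization. IC50 by curve fitting, triplicate.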

[5] = target: T1, UBA5; experiment: Gel-based UBA5-UFM1 charging assay; format: biochemical; conditions: UBA5 12 μM; UFM1 25 μM; ATP 2 mM; 2 h
Procedure, shortened: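 UBA5 (12 μM) incubated 1 h with test compound (0–100 μM) in 50 mM Bis-Tris pH 6.5, 100 mM NaCl, 10 mM MgCl2. UFM1 (25 μM) and ATP (2 mM) then added for 2 h at 30 °C; zero time points taken before ATP addition. Gel read-out of UBA5–UFM1 thioester, duplicate.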

[6] = system: global cellular ubiquitination in HEK293T cells; experiment: Global cellular ubiquitination; format: cell-based, Human; conditions: compounds 60 μM, TAK-243 125 or 250 nM, 5 h

COc1ccc(CNC(=O)CCl)cc1OC [DKM 2-93]
pIC50 [1]: 3.26 | pIC50 [2]: 3.37 | interference with the AMP-Glo detection system [3]: does not significantly interfere | inhibition of UBA5 reaction in FP assay [4]: dose-dependently inhibited the reaction | UBA5-UFM1 thioester formation (UFM1 activation) [5]: significantly reduced UFM1 activation

NS(=O)(=O)OC[C@H]1C[C@@H](Nc2ccnc3cc(-c4cccc(SC(F)(F)F)c4)nn23)[C@H](O)[C@@H]1O [TAK-243]
global cellular ubiquitination [6]: markedly reduced global cellular ubiquitination

Nc1ncnc2c1ncn2[C@@H]1O[C@H](COS(N)(=O)=O)[C@@H](O)[C@H]1O [adenosine 5’-sulfamate (ADS), adenosine 5’-sulfamate]
pIC50 [2]: 4.89
